In ChEMBL document CHEMBL2176984, “Target Selectivity of FimH Antagonists” (J Med Chem, 2012):

Legend:
[1] = target: Mannose-binding protein C (Homo sapiens) (UniProt P11226); experiment: Displacement of biotinylated-TM PAA from human MBP at 50 mM after 3 hrs by colorimetry
In short: (§1)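 α-D-mannose served as the positive control at 50 mM final, mixed with streptavidin-HRP-TM-PAA and applied to lectin-coated wells. Wells were coated overnight at 4 °C in HEPES/NaCl/10 mM CaCl2 at pH 7.4 and blocked with BSA. Incubation was 3 h at 25 °C, followed by four washes and ABTS development for 4 min, stopped with oxalic acid, OD 415 nm. Binding is expressed as % of the antagonist-free signal after subtracting the polymer-free background.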

[2] = target: T1, Macrophage mannose receptor 1 (Homo sapiens) (UniProt P22897); experiment: Displacement of biotinylated-TM PAA from human MMR at 50 mM after 3 hrs by colorimetry; in short: as §1
T1 sequence (whole entry): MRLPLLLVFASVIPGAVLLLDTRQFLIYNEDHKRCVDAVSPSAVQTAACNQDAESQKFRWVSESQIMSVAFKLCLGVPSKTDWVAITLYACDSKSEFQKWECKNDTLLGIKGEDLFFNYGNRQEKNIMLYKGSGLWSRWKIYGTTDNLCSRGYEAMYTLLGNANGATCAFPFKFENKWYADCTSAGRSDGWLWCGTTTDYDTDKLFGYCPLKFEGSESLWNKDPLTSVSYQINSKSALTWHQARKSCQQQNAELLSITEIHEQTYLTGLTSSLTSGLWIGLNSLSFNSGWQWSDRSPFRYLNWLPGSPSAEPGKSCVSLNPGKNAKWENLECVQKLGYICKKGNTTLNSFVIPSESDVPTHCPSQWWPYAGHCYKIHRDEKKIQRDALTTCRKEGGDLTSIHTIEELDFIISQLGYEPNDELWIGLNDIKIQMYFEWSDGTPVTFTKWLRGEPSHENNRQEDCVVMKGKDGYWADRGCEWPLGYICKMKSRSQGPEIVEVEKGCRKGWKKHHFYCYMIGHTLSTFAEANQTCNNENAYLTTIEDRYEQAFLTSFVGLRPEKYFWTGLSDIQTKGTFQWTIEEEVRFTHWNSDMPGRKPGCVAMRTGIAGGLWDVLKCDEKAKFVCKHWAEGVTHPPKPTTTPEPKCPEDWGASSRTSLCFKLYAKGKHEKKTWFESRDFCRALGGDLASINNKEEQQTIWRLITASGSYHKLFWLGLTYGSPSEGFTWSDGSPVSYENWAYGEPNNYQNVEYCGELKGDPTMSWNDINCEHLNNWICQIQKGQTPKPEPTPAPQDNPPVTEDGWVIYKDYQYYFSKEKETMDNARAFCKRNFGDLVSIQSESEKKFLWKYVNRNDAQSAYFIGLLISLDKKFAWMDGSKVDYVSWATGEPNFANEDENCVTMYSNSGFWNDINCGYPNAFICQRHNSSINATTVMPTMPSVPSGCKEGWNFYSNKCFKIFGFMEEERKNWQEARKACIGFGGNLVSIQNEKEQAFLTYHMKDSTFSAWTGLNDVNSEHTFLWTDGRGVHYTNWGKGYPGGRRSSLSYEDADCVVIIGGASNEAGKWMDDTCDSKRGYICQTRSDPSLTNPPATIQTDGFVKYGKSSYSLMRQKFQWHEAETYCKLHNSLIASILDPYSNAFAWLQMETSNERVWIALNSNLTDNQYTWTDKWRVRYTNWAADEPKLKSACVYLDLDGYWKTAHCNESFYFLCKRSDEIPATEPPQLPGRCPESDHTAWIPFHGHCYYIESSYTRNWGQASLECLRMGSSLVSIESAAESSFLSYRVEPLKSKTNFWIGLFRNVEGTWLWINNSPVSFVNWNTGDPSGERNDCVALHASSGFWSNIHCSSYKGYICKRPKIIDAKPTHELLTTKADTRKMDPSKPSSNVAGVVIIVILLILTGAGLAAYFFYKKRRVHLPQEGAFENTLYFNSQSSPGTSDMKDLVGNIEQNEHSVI

[3] = target: T2, CD209 antigen (Homo sapiens) (UniProt Q9NNX6); experiment: Displacement of biotinylated-TM PAA from human DC-SIGN at 50 mM after 3 hrs by colorimetry; in short: as §1
T2 sequence (whole entry): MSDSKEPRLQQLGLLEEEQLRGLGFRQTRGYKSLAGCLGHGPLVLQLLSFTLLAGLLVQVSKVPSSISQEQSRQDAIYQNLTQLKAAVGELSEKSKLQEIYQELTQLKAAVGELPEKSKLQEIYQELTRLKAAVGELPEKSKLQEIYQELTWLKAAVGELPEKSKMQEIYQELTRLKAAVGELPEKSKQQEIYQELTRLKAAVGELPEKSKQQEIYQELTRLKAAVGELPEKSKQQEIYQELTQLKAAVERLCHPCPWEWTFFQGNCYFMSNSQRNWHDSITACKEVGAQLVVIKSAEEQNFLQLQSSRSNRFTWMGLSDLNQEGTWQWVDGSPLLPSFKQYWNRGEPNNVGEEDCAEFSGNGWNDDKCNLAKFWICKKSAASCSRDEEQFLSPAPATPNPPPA

[4] = target: T3, Pulmonary surfactant-associated protein D (Homo sapiens) (UniProt P35247); experiment: Displacement of biotinylated-TM PAA from human SP-D at 50 mM after 3 hrs by colorimetry; in short: as §1
T3 sequence (whole entry): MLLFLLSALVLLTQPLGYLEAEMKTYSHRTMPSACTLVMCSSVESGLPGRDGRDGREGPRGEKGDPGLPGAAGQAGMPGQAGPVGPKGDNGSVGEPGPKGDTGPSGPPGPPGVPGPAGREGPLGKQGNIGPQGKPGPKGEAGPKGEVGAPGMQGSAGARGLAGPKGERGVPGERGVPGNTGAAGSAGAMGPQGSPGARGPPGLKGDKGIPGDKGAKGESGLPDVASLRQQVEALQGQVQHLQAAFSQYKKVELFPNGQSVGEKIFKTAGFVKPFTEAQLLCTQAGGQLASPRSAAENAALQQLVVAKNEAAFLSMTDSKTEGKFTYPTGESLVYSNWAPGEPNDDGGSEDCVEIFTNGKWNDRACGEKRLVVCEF

[5] = target: T4, C-type lectin domain family 4 member M (Homo sapiens) (UniProt Q9H2X3); experiment: Displacement of biotinylated-TM PAA from human DC-SIGNR at 50 mM after 3 hrs by colorimetry; in short: as §1
T4 sequence (whole entry): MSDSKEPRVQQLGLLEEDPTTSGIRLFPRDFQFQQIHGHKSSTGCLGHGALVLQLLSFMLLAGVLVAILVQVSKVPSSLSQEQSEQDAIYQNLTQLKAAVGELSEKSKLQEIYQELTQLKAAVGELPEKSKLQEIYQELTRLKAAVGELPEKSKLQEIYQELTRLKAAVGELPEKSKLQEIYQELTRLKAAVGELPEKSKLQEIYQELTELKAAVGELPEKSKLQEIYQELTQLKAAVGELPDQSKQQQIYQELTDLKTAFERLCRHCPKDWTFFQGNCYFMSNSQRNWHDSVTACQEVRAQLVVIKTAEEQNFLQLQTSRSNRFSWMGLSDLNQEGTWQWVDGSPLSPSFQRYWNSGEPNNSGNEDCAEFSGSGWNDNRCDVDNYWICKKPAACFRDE

[6] = target: T5, C-type lectin domain family 4 member C (Homo sapiens) (UniProt Q8WTT0); experiment: Displacement of biotinylated-TM PAA from human DLEC at 50 mM after 3 hrs by colorimetry; in short: as §1
T5 sequence (whole entry): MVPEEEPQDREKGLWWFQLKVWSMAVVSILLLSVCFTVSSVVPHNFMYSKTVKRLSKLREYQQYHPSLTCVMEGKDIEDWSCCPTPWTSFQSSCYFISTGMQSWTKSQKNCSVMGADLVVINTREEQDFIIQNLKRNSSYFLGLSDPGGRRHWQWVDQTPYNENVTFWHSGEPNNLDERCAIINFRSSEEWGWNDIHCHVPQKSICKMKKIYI

[7] = target: C-type lectin domain family 4 member K (Homo sapiens, UniProt Q9UJ71); experiment: Displacement of biotinylated-TM PAA from human langerin at 50 mM after 3 hrs by colorimetry; in short: as §1
[8] = target: T6, C-type lectin domain family 6 member A (Homo sapiens) (UniProt Q6EIG7); experiment: Displacement of biotinylated-TM PAA from human Dectin-2 at 50 mM after 3 hrs by colorimetry; in short: as §1
T6 sequence (whole entry): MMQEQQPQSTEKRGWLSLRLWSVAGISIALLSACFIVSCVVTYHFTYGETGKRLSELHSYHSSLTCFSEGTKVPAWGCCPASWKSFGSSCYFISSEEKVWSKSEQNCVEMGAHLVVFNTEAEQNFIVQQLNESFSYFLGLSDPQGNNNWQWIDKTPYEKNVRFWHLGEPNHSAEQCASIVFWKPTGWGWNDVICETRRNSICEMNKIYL

Escherichia coli = experiment: Displacement of biotinylated-TM PAA from Escherichia coli FimH expressed in Escherichia coli HM125 at 50 mM after 3 hrs by colorimetry; in short: as §1

Measured: inhibition

Mannose-binding protein C (Homo sapiens), sequence (P11226 whole entry): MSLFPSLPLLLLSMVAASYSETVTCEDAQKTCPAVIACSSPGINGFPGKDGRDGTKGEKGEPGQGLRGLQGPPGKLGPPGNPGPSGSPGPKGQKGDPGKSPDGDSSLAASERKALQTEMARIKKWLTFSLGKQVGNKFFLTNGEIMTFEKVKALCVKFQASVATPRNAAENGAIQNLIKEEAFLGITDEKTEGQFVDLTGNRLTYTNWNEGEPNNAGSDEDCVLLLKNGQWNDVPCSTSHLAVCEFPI
C-type lectin domain family 4 member K, sequence (Q9UJ71 whole entry, the tested form may be a part): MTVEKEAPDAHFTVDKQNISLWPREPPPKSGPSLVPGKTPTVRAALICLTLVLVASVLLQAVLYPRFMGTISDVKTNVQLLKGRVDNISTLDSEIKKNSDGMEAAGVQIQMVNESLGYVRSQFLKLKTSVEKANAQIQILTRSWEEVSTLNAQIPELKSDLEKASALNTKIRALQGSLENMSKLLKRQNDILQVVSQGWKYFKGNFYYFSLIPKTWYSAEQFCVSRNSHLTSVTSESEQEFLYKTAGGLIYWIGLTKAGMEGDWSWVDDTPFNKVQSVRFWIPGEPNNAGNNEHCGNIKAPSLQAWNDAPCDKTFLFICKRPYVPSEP

OC[C@H]1OC(O)[C@@H](O)[C@@H](O)[C@@H]1O (some centres undefined)
> 90%: all assays above
